This note sets out measurements from paper PMC5855380 (Pharmacognosy Research, 2018).

≈ marks a conversion by molar mass, not a printed value.

In this assay the test system is HDFn cells. The experiment in a line: PrestoBlue cell viability assay, HDFn. The class given is cell-based. As to conditions: Homo sapiens, 96 h, read-out: IC50 (half maximal inhibitory concentration), HDFn. Summed up: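 HDFn cells grown in DMEM with 10% FBS and 1X antibiotic-antimycotic (37°C, 5% CO2); seeded at 1×10^4 viable cells/well and attached overnight. Test compound (DMSO stock, 0.1% final DMSO) added in two-fold dilutions, 50–0.39 µg/mL final, for 4 days. PrestoBlue 2 h; absorbance 570 nm normalized to 600 nm. Untreated, Zeocin and media-only background wells. Triplicates; IC50 from dose-response curves.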

As to `CC(C)=CCC/C(C)=C/CC/C(C)=C/CC/C=C(\C)CC/C=C(\C)CCC=C(C)C` [Compound 3, squalene], the IC50 came out at 0.1 µg/mL (≈ 0.243 µM).
Under `CC1(C)CC[C@]2(C(=O)O)CC[C@]3(C)C(=CC[C@@H]4[C@@]5(C)CC[C@H](O)C(C)(C)[C@@H]5CC[C@]43C)[C@@H]2C1` [Compound 2, oleanolic acid] stands 29.5 µg/mL (≈ 64.6 µM).
